From ChEMBL document CHEMBL1641407, “Imidazo[4,5-d]thiazolo[5,4-b]pyridine based inhibitors of IKK2: synthesis, SAR, PK/PD and activity in a preclinical model of rheumatoid arthritis” (Bioorg Med Chem Lett, 2011)

Biological target: T1, Inhibitor of nuclear factor kappa-B kinase subunit alpha (Homo sapiens, UniProt O15111)
T1 sequence (O15111 whole entry): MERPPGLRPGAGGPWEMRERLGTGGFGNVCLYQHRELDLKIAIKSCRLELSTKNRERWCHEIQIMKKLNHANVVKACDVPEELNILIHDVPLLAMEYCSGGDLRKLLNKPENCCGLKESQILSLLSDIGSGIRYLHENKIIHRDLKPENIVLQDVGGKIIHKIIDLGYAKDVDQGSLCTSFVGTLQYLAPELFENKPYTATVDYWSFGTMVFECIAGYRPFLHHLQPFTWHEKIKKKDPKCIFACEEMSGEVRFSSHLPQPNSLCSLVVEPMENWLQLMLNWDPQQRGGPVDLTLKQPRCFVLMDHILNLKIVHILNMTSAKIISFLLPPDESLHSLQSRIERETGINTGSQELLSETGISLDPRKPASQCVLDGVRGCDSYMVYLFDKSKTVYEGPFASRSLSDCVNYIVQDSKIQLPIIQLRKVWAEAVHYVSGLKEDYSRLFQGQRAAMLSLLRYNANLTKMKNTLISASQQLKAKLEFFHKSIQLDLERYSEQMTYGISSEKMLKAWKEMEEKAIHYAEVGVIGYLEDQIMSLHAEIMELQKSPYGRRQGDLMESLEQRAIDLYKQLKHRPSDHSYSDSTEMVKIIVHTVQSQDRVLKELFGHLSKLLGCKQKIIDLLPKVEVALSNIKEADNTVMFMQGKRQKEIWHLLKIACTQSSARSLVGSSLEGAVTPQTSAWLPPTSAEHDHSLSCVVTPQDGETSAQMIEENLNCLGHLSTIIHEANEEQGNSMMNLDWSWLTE
Assay: Inhibition of IKK1
Conditions: not given

IC50 [nM] | SMILES
430 | CNc1nc2sc(-c3cccc(C(C)NC(C)=O)c3)nc2c2c1ncn2C (stereo not given)
230 | CNc1nc2sc(-c3cccc([C@H](C)NC(C)=O)c3)nc2c2c1ncn2C

Biological target: T2, Inhibitor of nuclear factor kappa-B kinase subunit beta (Homo sapiens, UniProt O14920)
T2 sequence (O14920 whole entry): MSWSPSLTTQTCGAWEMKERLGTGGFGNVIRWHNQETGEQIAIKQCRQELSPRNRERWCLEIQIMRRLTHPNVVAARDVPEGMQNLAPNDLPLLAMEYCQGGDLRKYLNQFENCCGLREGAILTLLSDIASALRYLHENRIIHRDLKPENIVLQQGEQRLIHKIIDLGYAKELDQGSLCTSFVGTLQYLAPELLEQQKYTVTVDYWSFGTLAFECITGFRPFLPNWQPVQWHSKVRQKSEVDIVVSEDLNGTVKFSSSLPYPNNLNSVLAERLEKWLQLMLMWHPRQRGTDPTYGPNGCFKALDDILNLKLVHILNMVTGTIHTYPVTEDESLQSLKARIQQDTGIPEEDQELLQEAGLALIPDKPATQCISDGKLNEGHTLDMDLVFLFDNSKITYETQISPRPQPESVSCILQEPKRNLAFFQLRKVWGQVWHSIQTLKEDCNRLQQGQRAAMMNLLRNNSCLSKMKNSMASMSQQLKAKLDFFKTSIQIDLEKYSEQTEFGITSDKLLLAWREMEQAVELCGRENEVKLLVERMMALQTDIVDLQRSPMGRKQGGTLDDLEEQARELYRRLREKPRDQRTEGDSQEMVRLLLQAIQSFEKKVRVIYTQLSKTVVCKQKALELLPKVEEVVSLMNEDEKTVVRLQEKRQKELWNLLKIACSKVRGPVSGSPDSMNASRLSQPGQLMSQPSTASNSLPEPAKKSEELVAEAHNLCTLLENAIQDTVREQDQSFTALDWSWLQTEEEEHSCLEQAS
Assay: Inhibition of IKK2
Conditions: not given
In short: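 IKK-2 added at room temperature to 50 µg/mL GST-IκBα with ATP in 25 mM Tris·HCl, pH 7.5, containing MgCl₂, phosphate salts, NaCl, KCl, 1 mM DTT, 5% glycerol and BSA. Stopped after 60 min with 33 mM EDTA. Phospho-IκBα read by fluorescence-polarization competition between an anti-phospho-IκBα antibody and a fluorescein-labelled phosphopeptide.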

SMILES | IC50 [nM]
CCNc1nc2sc(-c3cccc([C@H](C)NC(=O)c4cccc(S(C)(=O)=O)c4)c3)nc2c2c1ncn2C | 41
CC(=O)N[C@@H](C)c1cccc(-c2nc3c(nc(N(C)C)c4ncn(C)c43)s2)c1 | 100
CC(=O)N[C@@H](C)c1cccc(-c2nc3c(nc(NC(=O)N(C)C)c4ncn(C)c43)s2)c1 | 130
CCNc1nc2sc(-c3cccc([C@H](C)NC(=O)c4cc(C)on4)c3)nc2c2c1ncn2C | 78
CC(=O)N[C@@H](C)c1cccc(-c2nc3c(nc(N)c4ncn(C)c43)s2)c1 | 13
COc1nc2sc(-c3cccc([C@H](C)NC(C)=O)c3)nc2c2c1ncn2C | > 500
CNc1nc2sc(-c3cccc(C(C)NC(C)=O)c3)nc2c2c1ncn2C (stereo not given) | 9
CNc1nc2sc(-c3cccc([C@H](C)NC(C)=O)c3)nc2c2c1ncn2C | 6

Further lines, results first:

IC50 [nM] | SMILES
34 | CCNc1nc2sc(-c3cccc([C@H](C)NC(=O)C4(C)CC4)c3)nc2c2c1ncn2C
10 | CCNc1nc2sc(-c3cccc([C@H](C)NC(=O)C4CCN(C)CC4)c3)nc2c2c1ncn2C
20 | CCNc1nc2sc(-c3cccc([C@H](C)NC(=O)C4CCNCC4)c3)nc2c2c1ncn2C

Test system: Canis familiaris
Assay: Metabolic stability in dog assessed as metabolite (S)-N-(1-(3-(5-amino-8-methyl-8H-imidazo[4,5-d]thiazolo[5,4-b]pyridin-2-yl)phenyl)ethyl)acetamide total AUC at 2 mg/kg, iv
Format: ADME, organism-based, Canis lupus familiaris
Parameters: dose 2 mg/kg, route intravenous, time AUCmax
Conditions: in vivo

AUC [nM] | SMILES
400 | CC(=O)N[C@@H](C)c1cccc(-c2nc3c(nc(N)c4ncn(C)c43)s2)c1

Biological target: Death-associated protein kinase 2 (Homo sapiens) (UniProt Q9UIK4)
Assay: Residual activity at DAPK2 at 10 uM relative to control
Conditions: not given

Sequence of Death-associated protein kinase 2 (Homo sapiens) (Q9UIK4 whole entry, looked up): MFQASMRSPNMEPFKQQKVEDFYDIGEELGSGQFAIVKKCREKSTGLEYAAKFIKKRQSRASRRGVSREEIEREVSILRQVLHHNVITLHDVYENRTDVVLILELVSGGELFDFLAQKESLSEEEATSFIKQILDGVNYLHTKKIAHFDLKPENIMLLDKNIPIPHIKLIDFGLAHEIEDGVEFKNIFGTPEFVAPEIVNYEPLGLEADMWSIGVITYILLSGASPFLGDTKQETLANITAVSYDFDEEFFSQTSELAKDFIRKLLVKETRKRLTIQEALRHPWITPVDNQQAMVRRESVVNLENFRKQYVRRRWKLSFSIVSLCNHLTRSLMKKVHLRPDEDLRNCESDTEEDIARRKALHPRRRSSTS

SMILES | residual activity [%]
CC(=O)N[C@@H](C)c1cccc(-c2nc3c(nc(N)c4ncn(C)c43)s2)c1 | < 10

Test system: Rattus norvegicus
Assay: Metabolic stability in rat assessed as metabolite (S)-N-(1-(3-(5-amino-8-methyl-8H-imidazo[4,5-d]thiazolo[5,4-b]pyridin-2-yl)phenyl)ethyl)acetamide total AUC at 2 mg/kg, iv and 10 mg/kg, po
Format: ADME, organism-based
Conditions: in vivo

AUC [nM] | SMILES
2400 | CC(=O)N[C@@H](C)c1cccc(-c2nc3c(nc(N)c4ncn(C)c43)s2)c1

Test system: Mus musculus
Assay: Antiinflammatory activity in po dosed BALB/c mouse assessed as inhibition of LPS-induced TNFalpha release administered for 5 hrs before LPS challenge measured after 6.5 hrs post dose by ELISA
Format: functional, organism-based
Conditions: not given
In short: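 BALB/c female mice, 6–8 weeks old, n = 7–8 per treatment. Compounds given by oral gavage at 30 and 100 mg/kg in PEG400/HCl/Tween80/water; controls received vehicle alone. Five hours later, E. coli O111:B4 LPS 50 µg/kg ip. Serum collected 90 min after LPS, TNF-α measured by ELISA. Drug exposure sampled 6.5 h post-dose. Mean ± standard error.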

SMILES | inhibition
CC(=O)N[C@@H](C)c1cccc(-c2nc3c(nc(N)c4ncn(C)c43)s2)c1 | Dose-dependent effect

Test system: Blood
Assay: Antiinflammatory activity in mouse whole blood assessed as inhibition of LPS-induced TNFalpha release treated for 5 mins before LPS challenge measured after 6 hrs by ELISA
Format: functional, tissue-based
Conditions: not given

IC50 [nM] | SMILES
1000 | CC(=O)N[C@@H](C)c1cccc(-c2nc3c(nc(N)c4ncn(C)c43)s2)c1

Test system: not listed separately
Assay: Half life in rat at 2 mg/kg, iv and 10 mg/kg, po
Format: ADME, organism-based
Conditions: in vivo

SMILES | half-life [h]
CCNc1nc2sc(-c3cccc([C@H](C)NC(=O)c4cccc(S(C)(=O)=O)c4)c3)nc2c2c1ncn2C | 1.5
CCNc1nc2sc(-c3cccc([C@H](C)NC(=O)c4cc(C)on4)c3)nc2c2c1ncn2C | 2.8

More lines, now with the values ahead:

half-life [h] | SMILES
2 | CCNc1nc2sc(-c3cccc([C@H](C)NC(=O)C4(C)CC4)c3)nc2c2c1ncn2C
2.9 | CCNc1nc2sc(-c3cccc([C@H](C)NC(=O)C4CCNCC4)c3)nc2c2c1ncn2C

Test system: Mus musculus
Assay: Metabolic stability in mouse assessed as metabolite (S)-N-(1-(3-(5-amino-8-methyl-8H-imidazo[4,5-d]thiazolo[5,4-b]pyridin-2-yl)phenyl)ethyl)acetamide total AUC at 2 mg/kg, iv and 10 mg/kg, po
Format: ADME, organism-based
Conditions: in vivo

AUC [µM] | SMILES
3.37 | CC(=O)N[C@@H](C)c1cccc(-c2nc3c(nc(N)c4ncn(C)c43)s2)c1

Biological target: Serine/threonine-protein kinase 16 (Homo sapiens) (UniProt O75716)
Assay: Residual activity at STK16 at 10 uM relative to control
Conditions: not given

Sequence of Serine/threonine-protein kinase 16 (Homo sapiens) (O75716 whole entry): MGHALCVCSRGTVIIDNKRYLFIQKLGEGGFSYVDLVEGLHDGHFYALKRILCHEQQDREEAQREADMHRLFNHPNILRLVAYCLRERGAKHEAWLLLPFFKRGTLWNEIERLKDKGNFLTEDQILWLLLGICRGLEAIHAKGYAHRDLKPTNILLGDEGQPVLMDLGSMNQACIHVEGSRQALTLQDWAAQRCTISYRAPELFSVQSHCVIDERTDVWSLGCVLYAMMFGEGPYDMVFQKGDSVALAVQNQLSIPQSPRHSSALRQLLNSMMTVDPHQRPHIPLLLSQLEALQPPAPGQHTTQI

residual activity [%] | SMILES
< 10 | CC(=O)N[C@@H](C)c1cccc(-c2nc3c(nc(N)c4ncn(C)c43)s2)c1

Test system: PBMC
Assay: Antiinflammatory activity in human PBMC assessed as inhibition of LPS-induced TNFalpha release treated for 5 mins before LPS challenge measured after 6 hrs by ELISA
Format: functional, cell-based
Conditions: not given
In short: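 PBMCs purified from heparinized healthy-volunteer blood by Ficoll-Hypaque gradient and suspended at 5 × 10⁶/mL in RPMI with 10% FBS. Cells preincubated with compound (0.2% DMSO) for 5 min at room temperature. LPS added from a 200 ng/mL stock, then 6 h at 37 °C. Medium TNF-α measured by ELISA. IC50 by linear regression.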

SMILES | IC50 [nM]
CCNc1nc2sc(-c3cccc([C@H](C)NC(=O)C4(C)CC4)c3)nc2c2c1ncn2C | 440
CCNc1nc2sc(-c3cccc([C@H](C)NC(=O)C4CCN(C)CC4)c3)nc2c2c1ncn2C | 560
CCNc1nc2sc(-c3cccc([C@H](C)NC(=O)C4CCNCC4)c3)nc2c2c1ncn2C | 290
CCNc1nc2sc(-c3cccc([C@H](C)NC(=O)c4cccc(S(C)(=O)=O)c4)c3)nc2c2c1ncn2C | 220
CC(=O)N[C@@H](C)c1cccc(-c2nc3c(nc(N(C)C)c4ncn(C)c43)s2)c1 | 990
CCNc1nc2sc(-c3cccc([C@H](C)NC(=O)c4cc(C)on4)c3)nc2c2c1ncn2C | 940
CC(=O)N[C@@H](C)c1cccc(-c2nc3c(nc(N)c4ncn(C)c43)s2)c1 | 290
COc1nc2sc(-c3cccc([C@H](C)NC(C)=O)c3)nc2c2c1ncn2C | > 10000
CNc1nc2sc(-c3cccc(C(C)NC(C)=O)c3)nc2c2c1ncn2C (stereo not given) | 170
CNc1nc2sc(-c3cccc([C@H](C)NC(C)=O)c3)nc2c2c1ncn2C | 80

Test system: not listed separately
Assay: Clearance in rat at 2 mg/kg, iv and 10 mg/kg, po
Format: ADME, organism-based
Conditions: in vivo

SMILES | clearance [mL/min/kg]
CCNc1nc2sc(-c3cccc([C@H](C)NC(=O)c4cccc(S(C)(=O)=O)c4)c3)nc2c2c1ncn2C | 5.1
CCNc1nc2sc(-c3cccc([C@H](C)NC(=O)c4cc(C)on4)c3)nc2c2c1ncn2C | 2.8

Next, values leading:

clearance [mL/min/kg] | SMILES
7.5 | CCNc1nc2sc(-c3cccc([C@H](C)NC(=O)C4(C)CC4)c3)nc2c2c1ncn2C
130 | CCNc1nc2sc(-c3cccc([C@H](C)NC(=O)C4CCN(C)CC4)c3)nc2c2c1ncn2C
3 | CCNc1nc2sc(-c3cccc([C@H](C)NC(=O)C4CCNCC4)c3)nc2c2c1ncn2C

Test system: Blood
Assay: Antiinflammatory activity in human whole blood assessed as inhibition of LPS-induced TNFalpha release treated for 5 mins before LPS challenge measured after 6 hrs by ELISA
Format: functional, tissue-based
Conditions: not given

IC50 [nM] | SMILES
2000 | CC(=O)N[C@@H](C)c1cccc(-c2nc3c(nc(N)c4ncn(C)c43)s2)c1
